Calls of active or inactive are those of the source. How the calls were made is not given here.
Key:
Type in all cases: functional, cell-based
[1] = biological target: T1, Lysophosphatidic acid receptor 5 (Homo sapiens, UniProt Q9H1C0); assay: Antagonist activity at human LPA5 receptor expressed in RH7777 cells assessed as inhibition of EC80 concentration of hexadecyl LPA-induced calcium mobilization incubated for 15 mins by FLIPR method
[2] = biological target: T1, Lysophosphatidic acid receptor 5; assay: Antagonist activity at human LPA5 receptor expressed in RH7777 cells assessed as inhibition of EC80 concentration of hexadecyl LPA-induced calcium mobilization incubated for 15 mins by FLIPR method relative to hexadecyl LPA
[3] = biological target: T1, Lysophosphatidic acid receptor 5; assay: Agonist activity at human LPA5 receptor expressed in RH7777 cells assessed as calcium mobilization incubated for 15 mins by FLIPR method
Method in brief: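 RH7777 cells stably expressing hLPA5, plated 20,000/well in 0.2% FBS medium 18–20 h, loaded 45 min at 37 °C with Calcium 5 dye in HBSS/20 mM HEPES/2.5 mM probenecid pH 7.4. […] Duplicates.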

T1 sequence (Q9H1C0 whole entry): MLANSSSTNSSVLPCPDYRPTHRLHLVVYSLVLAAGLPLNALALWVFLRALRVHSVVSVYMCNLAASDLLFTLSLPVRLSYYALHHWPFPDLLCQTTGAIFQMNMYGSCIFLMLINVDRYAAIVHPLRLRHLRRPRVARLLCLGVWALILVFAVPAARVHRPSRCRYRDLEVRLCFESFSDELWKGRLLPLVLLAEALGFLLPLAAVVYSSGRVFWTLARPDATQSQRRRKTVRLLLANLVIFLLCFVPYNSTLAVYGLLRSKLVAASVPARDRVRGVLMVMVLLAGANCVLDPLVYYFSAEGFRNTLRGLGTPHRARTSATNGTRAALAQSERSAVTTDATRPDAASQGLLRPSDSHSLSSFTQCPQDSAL

COc1cc2c(C(=O)N3CCCCC3)cn(-c3ccc4scc(C)c4c3)c(=O)c2cc1OC
IC50 [1]: 32 nM | inhibition ([2]; filed as antagonist): 105% | Activity [3]: inactive

COc1cc2c(C(=O)N(C)C)cn(-c3cccc(N(C)C)c3)c(=O)c2cc1OC
IC50 [1]: > 10000 nM | Activity [3]: inactive

COc1cc2c(C(=O)N3CCC(C(F)(F)F)CC3)cn(-c3cccc(N(C)C)c3)c(=O)c2cc1OC
IC50 [1]: 1560 nM | inhibition ([2]; filed as antagonist): 87% | Activity [3]: inactive

COc1cc2c(C(=O)Nc3ccccc3)cn(-c3cccc(N(C)C)c3)c(=O)c2cc1OC
IC50 [1]: > 10000 nM | Activity [3]: inactive

COc1cc2c(C(=O)N3CCCC3)cn(-c3cccc(N(C)C)c3)c(=O)c2cc1OC
IC50 [1]: > 10000 nM | Activity [3]: inactive

CCCOc1cc2c(C(=O)N3CCC(F)CC3)cn(-c3cccc(N(C)C)c3)c(=O)c2cc1OC
IC50 [1]: 480 nM | inhibition ([2]; filed as antagonist): 109% | Activity [3]: inactive

COc1cc2c(=O)n(-c3cccc(N(C)C)c3)cc(C(=O)N3CCC(F)CC3)c2cc1OCc1cccc2ccccc12
IC50 [1]: > 10000 nM | Activity [3]: inactive

COc1cc2c(=O)n(-c3cccc(N(C)C)c3)cc(C(=O)N3CCC(F)CC3)c2cc1OC1CCCCC1
IC50 [1]: 510 nM | inhibition ([2]; filed as antagonist): 96% | Activity [3]: inactive

COc1cc2c(C(=O)NC3CCCC3)cn(-c3cccc(N(C)C)c3)c(=O)c2cc1OC
IC50 [1]: > 10000 nM | Activity [3]: inactive

COc1cc2c(C(=O)N3CCC(C)(C)CC3)cn(-c3cccc(N(C)C)c3)c(=O)c2cc1OC
IC50 [1]: 1100 nM | inhibition ([2]; filed as antagonist): 90% | Activity [3]: inactive

COc1cc2c(=O)n(-c3cccc(N(C)C)c3)cc(C(=O)N3CCC(F)CC3)c2cc1OC(C)C
IC50 [1]: 369 nM | inhibition ([2]; filed as antagonist): 96% | Activity [3]: inactive

COc1cc2c(=O)n(-c3cccc(N(C)C)c3)cc(C(=O)N3CCC(F)CC3)c2cc1OC1CCCC1
IC50 [1]: 890 nM | inhibition ([2]; filed as antagonist): 103% | Activity [3]: inactive

COc1cc2c(C(=O)N3CCC(C)CC3)cn(-c3cccc(N(C)C)c3)c(=O)c2cc1OC
IC50 [1]: 160 nM | inhibition ([2]; filed as antagonist): 105% | Activity [3]: inactive

COc1cc2c(C(=O)N3C4CCC3CC4)cn(-c3cccc(N(C)C)c3)c(=O)c2cc1OC
IC50 [1]: > 10000 nM | Activity [3]: inactive

COc1cc2c(C(=O)N3CCC(C(N)=O)CC3)cn(-c3cccc(N(C)C)c3)c(=O)c2cc1OC
IC50 [1]: > 10000 nM | Activity [3]: inactive

COc1cc2c(C(=O)N(C)Cc3ccncc3)cn(-c3cccc(N(C)C)c3)c(=O)c2cc1OC
IC50 [1]: > 10000 nM | Activity [3]: inactive

COc1cc2c(C(=O)N3CCCCC3)cn(-c3cccc(C(C)(C)C)c3)c(=O)c2cc1OC
IC50 [1]: 173 nM | inhibition ([2]; filed as antagonist): 107% | Activity [3]: inactive

COc1cc2c(C(=O)N3C4CCCC3CC4)cn(-c3cccc(N(C)C)c3)c(=O)c2cc1OC
IC50 [1]: 230 nM | inhibition ([2]; filed as antagonist): 103% | Activity [3]: inactive

CCCCCOc1cc2c(C(=O)N3CCC(F)CC3)cn(-c3cccc(N(C)C)c3)c(=O)c2cc1OC
IC50 [1]: 230 nM | inhibition ([2]; filed as antagonist): 111% | Activity [3]: inactive

CC#CC1CCN(C(=O)c2cn(-c3cccc(N(C)C)c3)c(=O)c3cc(OC)c(OC)cc23)CC1
IC50 [1]: 91 nM | inhibition ([2]; filed as antagonist): 91% | Activity [3]: inactive

COc1cc2c(C(=O)N3CCCCC3)cn(-c3ccncc3)c(=O)c2cc1OC
IC50 [1]: > 10000 nM | Activity [3]: inactive

COc1cc2c(C(=O)N3CCCCC3)cn(-c3ccc4onc(C)c4c3)c(=O)c2cc1OC
IC50 [1]: 3900 nM | inhibition ([2]; filed as antagonist): 56% | Activity [3]: inactive

COc1cc2c(C(=O)N3CCC3)cn(-c3cccc(N(C)C)c3)c(=O)c2cc1OC
IC50 [1]: > 10000 nM | Activity [3]: inactive

COc1cc2c(C(=O)N3CCCCC3)cn(-c3ccc4cccc(C)c4c3)c(=O)c2cc1OC
IC50 [1]: 210 nM | inhibition ([2]; filed as antagonist): 108% | Activity [3]: inactive

COc1cc2c(C(=O)N3CCCCC3)cn(-c3ccc4sccc4c3)c(=O)c2cc1OC
IC50 [1]: 640 nM | inhibition ([2]; filed as antagonist): 101% | Activity [3]: inactive

COc1cc2c(=O)n(-c3cccc(N(C)C)c3)cc(C(=O)N3CCC(F)CC3)c2cc1OCc1ccccn1
IC50 [1]: > 10000 nM | Activity [3]: inactive

COc1cc2c(C(=O)N3CCCC(C)C3)cn(-c3cccc(N(C)C)c3)c(=O)c2cc1OC (racemic)
IC50 [1]: 260 nM | inhibition ([2]; filed as antagonist): 104% | Activity [3]: inactive

COc1cc2c(C(=O)N3CCCCC3C)cn(-c3cccc(N(C)C)c3)c(=O)c2cc1OC (racemic)
IC50 [1]: 990 nM | inhibition ([2]; filed as antagonist): 98% | Activity [3]: inactive

COc1cc2c(C(=O)N3CCCCC3)cn(-c3cccc(OC(C)C)c3)c(=O)c2cc1OC
IC50 [1]: 630 nM | inhibition ([2]; filed as antagonist): 100% | Activity [3]: inactive

COc1cc2c(C(=O)N(C)OC)cn(-c3cccc(N(C)C)c3)c(=O)c2cc1OC
IC50 [1]: 320 nM | inhibition [2]: 33% | Activity [3]: inactive

COc1cc2c(C(=O)N3CCCCC3)cn(-c3cccc(C(=O)N(C)C)c3)c(=O)c2cc1OC
IC50 [1]: > 10000 nM | Activity [3]: inactive

COc1cc2c(C(=O)N3CCCCC3)cn(-c3cccc(C(C)C)c3)c(=O)c2cc1OC
IC50 [1]: 63 nM | inhibition ([2]; filed as antagonist): 105% | Activity [3]: inactive

COc1cc2c(=O)n(-c3cccc(N(C)C)c3)cc(C(=O)N3CCC(F)CC3)c2cc1OCC(F)(F)F
IC50 [1]: 2500 nM | inhibition ([2]; filed as antagonist): 74% | Activity [3]: inactive

COc1cc2c(C(=O)N3CCOCC3)cn(-c3cccc(N(C)C)c3)c(=O)c2cc1OC
IC50 [1]: 2200 nM | inhibition ([2]; filed as antagonist): 71% | Activity [3]: inactive

COc1ccc2c(C(=O)N3CCC(F)CC3)cn(-c3cccc(N(C)C)c3)c(=O)c2c1
IC50 [1]: 1060 nM | inhibition ([2]; filed as antagonist): 96% | Activity [3]: inactive

CCCCCNC(=O)c1cn(-c2cccc(N(C)C)c2)c(=O)c2cc(OC)c(OC)cc12
IC50 [1]: > 10000 nM | Activity [3]: inactive

CN(C)c1cccc(-n2cc(C(=O)N3CCC(F)CC3)c3ccccc3c2=O)c1
IC50 [1]: > 10000 nM | Activity [3]: inactive

COc1cc2c(C(=O)C3CCCCC3)cn(-c3cccc(N(C)C)c3)c(=O)c2cc1OC
IC50 [1]: > 10000 nM | Activity [3]: inactive

COc1cc2c(C(=O)N3CCCCC3)cn(-c3ccc4occc4c3)c(=O)c2cc1OC
IC50 [1]: 1100 nM | inhibition ([2]; filed as antagonist): 93% | Activity [3]: inactive

CCNC(=O)c1cn(-c2cccc(N(C)C)c2)c(=O)c2cc(OC)c(OC)cc12
IC50 [1]: > 10000 nM | Activity [3]: inactive

COc1cc2c(C(=O)N3CCCCC3)cn(-c3cccc(C(N)=O)c3)c(=O)c2cc1OC
IC50 [1]: > 10000 nM | Activity [3]: inactive

COc1cc2c(C(=O)N3CCCCC3)cn(-c3cccnc3)c(=O)c2cc1OC
IC50 [1]: > 10000 nM | Activity [3]: inactive

COc1cc2c(C(=O)N3CCCCC3)cn(-c3ccccn3)c(=O)c2cc1OC
IC50 [1]: > 10000 nM | Activity [3]: inactive

COc1cc2c(C(=O)N3CCC(c4ccc(F)cc4F)CC3)cn(-c3cccc(N(C)C)c3)c(=O)c2cc1OC
IC50 [1]: > 10000 nM | Activity [3]: inactive

COc1ccc2c(=O)n(-c3cccc(N(C)C)c3)cc(C(=O)N3CCC(F)CC3)c2c1
IC50 [1]: > 10000 nM | Activity [3]: inactive

COc1cc2c(C(=O)NCc3ccccc3)cn(-c3cccc(N(C)C)c3)c(=O)c2cc1OC
IC50 [1]: > 10000 nM | Activity [3]: inactive
